{
  "source": "ChEMBL document CHEMBL4321877",
  "about": "“Development of Novel N-hydroxypyridone Derivatives as Potential Anti-Ischemic Stroke Agents” (J Med Chem, 2020)",
  "key": {"SH-SY5Y [1]": {"system": "SH-SY5Y", "test": "Cytotoxicity against human SH-SY5Y cells assessed as reduction in cell viability measured after 24 hrs by MTT assay", "format": "cell-based", "method_in_brief": "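SH-SY5Y cells (1:1 MEM/F12, 10% FBS) seeded 3 × 10^4 cells/well, grown 24 h, then exposed without insult for 24 h to 1.56–100 µM or to 1 and 10 µM (DMSO stock diluted in medium). MTT read at 490 nm; viability as % of untreated control.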"}, "Rattus norvegicus [2]": {"system": "Rattus norvegicus", "test": "Neuroprotective activity in Sprague-Dawley rat model of middle cerebral artery occlusion-induced ischemia-reperfusion injury assessed as infarction volume at 3 mg/kg, iv by TTC staining based assay (reference value: 39%)", "format": "functional", "method_in_brief": "(§1)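 Male Sprague-Dawley rats under chloral hydrate (400 mg/kg, i.p.); nylon monofilament through the left internal carotid artery occluded the MCA origin for 2 h, then was withdrawn for reperfusion. Drug in 0.9% saline was injected via the tail vein immediately after reperfusion. After 24 h, 2 mm coronal sections were stained with 1% TTC at 37 °C for 15 min and fixed in 4% paraformaldehyde. Infarct % = (normal hemisphere − non-infarcted ischemic hemisphere)/normal hemisphere ×100. n=15-18, mean ± SEM.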"}, "[3]": {"test": "Half life in mouse liver microsomes at 1 uM in presence of NADPH by LC-MS/MS analysis", "format": "ADME, Microsome"}, "[4]": {"test": "Solubility of the compound in […] incubated for 24 hrs by HPLC analysis", "format": "physicochemical"}, "[5]": {"target": "Voltage-gated inwardly rectifying potassium channel KCNH2 (Homo sapiens, UniProt Q12809)", "sequence (Q12809 whole entry)": "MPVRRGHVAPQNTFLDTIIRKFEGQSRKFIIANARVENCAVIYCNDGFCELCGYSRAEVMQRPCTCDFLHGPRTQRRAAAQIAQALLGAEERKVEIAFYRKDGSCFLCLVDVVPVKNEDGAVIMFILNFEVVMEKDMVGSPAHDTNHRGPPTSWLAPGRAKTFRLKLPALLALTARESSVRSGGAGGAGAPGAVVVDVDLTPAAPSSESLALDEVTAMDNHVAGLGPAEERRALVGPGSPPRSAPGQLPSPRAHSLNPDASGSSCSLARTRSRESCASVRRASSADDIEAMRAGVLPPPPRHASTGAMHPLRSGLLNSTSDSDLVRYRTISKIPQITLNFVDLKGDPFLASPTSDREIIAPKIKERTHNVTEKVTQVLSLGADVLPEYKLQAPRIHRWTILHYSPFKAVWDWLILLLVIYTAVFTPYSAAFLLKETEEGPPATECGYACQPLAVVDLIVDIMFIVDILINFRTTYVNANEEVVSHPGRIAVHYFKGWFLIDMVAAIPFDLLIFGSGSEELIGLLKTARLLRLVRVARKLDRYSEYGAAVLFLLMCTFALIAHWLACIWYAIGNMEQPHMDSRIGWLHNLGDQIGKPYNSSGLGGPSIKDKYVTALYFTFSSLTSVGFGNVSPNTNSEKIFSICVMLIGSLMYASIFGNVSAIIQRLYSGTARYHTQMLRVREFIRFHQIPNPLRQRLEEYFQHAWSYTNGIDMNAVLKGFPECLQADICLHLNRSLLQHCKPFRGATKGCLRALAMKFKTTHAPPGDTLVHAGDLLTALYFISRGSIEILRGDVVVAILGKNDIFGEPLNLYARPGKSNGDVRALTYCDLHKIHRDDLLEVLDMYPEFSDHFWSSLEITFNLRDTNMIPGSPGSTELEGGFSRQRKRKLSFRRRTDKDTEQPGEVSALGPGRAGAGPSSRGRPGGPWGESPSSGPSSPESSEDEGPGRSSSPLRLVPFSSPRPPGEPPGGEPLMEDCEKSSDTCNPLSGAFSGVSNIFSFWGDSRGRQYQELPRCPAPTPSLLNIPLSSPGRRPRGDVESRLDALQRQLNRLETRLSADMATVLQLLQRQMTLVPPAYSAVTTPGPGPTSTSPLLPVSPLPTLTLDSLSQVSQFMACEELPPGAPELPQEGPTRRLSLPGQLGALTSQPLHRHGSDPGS", "test": "Inhibition of human ERG stably expressed in CHO cells at -80 mV by automated Qpatch electrophysiological assay", "format": "cell-based"}, "SH-SY5Y [6]": {"system": "SH-SY5Y", "test": "Neuroprotective activity against H2O2-induced cell death in human SH-SY5Y cells assessed as cell viability at 1 to 4 uM preincubated for 2 hrs followed by H2O2-challenge by MTT assay (reference value: 45.73%)", "format": "functional"}, "MRC5": {"system": "MRC5", "test": "Cytotoxicity against human MRC5 cells assessed as reduction in cell viability measured after 72 hrs by CCK8 assay", "format": "cell-based", "conditions": "MRC5, 72 h", "method_in_brief": "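MRC-5 cells grown in MEM with 10% FBS, NEAA, 5% CO2 at 37 °C; seeded 7000 cells/well, treated at several concentrations for 72 h. Viability by CCK-8 absorbance at 450 nm, expressed as % of vehicle-treated cells; IC50 reported as mean ± SD.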"}, "Rattus norvegicus [7]": {"system": "Rattus norvegicus", "test": "Neuroprotective activity in iv dosed Sprague-Dawley rat model of middle cerebral artery occlusion-induced ischemia-reperfusion injury assessed as concentration required to reduce infarction volume to < 26% by TTC staining based assay", "format": "functional", "method_in_brief": "as §1"}, "SH-SY5Y [8]": {"system": "SH-SY5Y", "test": "Neuroprotective activity against oxygen-glucose deprivation-induced morphological changes in human SH-SY5Y cells assessed as suppression of bright cell body appearance preincubated for 2 hrs followed by OGD-challenge and measured after 24 hrs by microscopic analysis", "format": "functional, cell-based", "method_in_brief": "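SH-SY5Y cells treated immediately before 2 h OGD (glucose/serum-free, hypoxia chamber, 37 °C), then reoxygenated; morphology (neurites, cell body, cell number) inspected by light microscopy 24 h after insult.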"}, "Rattus norvegicus [9]": {"system": "Rattus norvegicus", "test": "Neuroprotective activity in Sprague-Dawley rat model of middle cerebral artery occlusion-induced ischemia-reperfusion injury assessed as infarction volume at 1 mg/kg, iv by TTC staining based assay (reference value: 39%)", "format": "functional", "method_in_brief": "as §1"}, "SH-SY5Y [10]": {"system": "SH-SY5Y", "test": "Neuroprotective activity against oxygen-glucose deprivation-induced morphological changes in human SH-SY5Y cells assessed as suppression of neurite disappearance […] and measured after 24 hrs by microscopic analysis", "format": "functional, cell-based"}, "SH-SY5Y [11]": {"system": "SH-SY5Y", "test": "(§2) Neuroprotective activity against oxygen-glucose deprivation-induced apoptosis in human SH-SY5Y cells assessed as necrotic cells at 4 uM preincubated for 2 hrs followed by OGD-challenge and measured after 24 hrs by Annexin V-FITC/propidium iodide staining-based flow cytometric method (reference value: 6.46%)", "format": "functional"}, "SH-SY5Y [12]": {"system": "SH-SY5Y", "test": "as §2, with “late apoptotic” for “necrotic”, “28.2%)” for “6.46%)”", "format": "functional"}, "SH-SY5Y [13]": {"system": "SH-SY5Y", "test": "as §2, with “early apoptotic” for “necrotic”, “17.1%)” for “6.46%)”", "format": "functional"}, "SH-SY5Y [14]": {"system": "SH-SY5Y", "test": "as §2, with “viable” for “necrotic”, “48.2%)” for “6.46%)”", "format": "functional", "conditions": "read-out: Activity"}, "HT-22": {"system": "HT-22", "test": "Neuroprotective activity against glutamate-induced cell death in mouse HT22 cells assessed as increase in cell viability up to 4 uM preincubated for 2 hrs followed by glutamate-challenge and measured after 24 hrs by MTT assay", "format": "functional, cell-based", "method_in_brief": "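HT22 mouse hippocampal cells (DMEM, 10% FBS) seeded 5×10^4 cells/ml and grown 12 h. Compound added for 2 h, then 10 mM L-glutamic acid hydrochloride for 24 h. Viability by MTT at 490 nm as % of control; mean ± SD, n = 3.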"}, "SH-SY5Y [15]": {"system": "SH-SY5Y", "test": "Neuroprotective activity against oxygen-glucose deprivation-induced morphological changes in human SH-SY5Y cells assessed as increase in cell number added immediately before OGD-challenge and measured after 24 hrs by microscopic analysis"}, "SH-SY5Y [16]": {"system": "SH-SY5Y", "test": "Neuroprotective activity against oxygen-glucose deprivation-induced morphological changes in human SH-SY5Y cells assessed as suppression of cell shrinkage […] and measured after 24 hrs by microscopic analysis", "format": "functional, cell-based"}, "Rattus norvegicus [17]": {"system": "Rattus norvegicus", "test": "Neuroprotective activity in Sprague-Dawley rat model of middle cerebral artery occlusion-induced ischemia-reperfusion injury assessed as reduction in disease severity score at 1 mg/kg, iv measured 24 hrs post-reperfusion", "format": "functional, organism-based", "method_in_brief": "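Male Sprague-Dawley rats anesthetized with chloral hydrate (400 mg/kg i.p.); left MCA occluded by intraluminal nylon suture for 2 h, then withdrawn. Compound in 0.9% saline given by tail vein immediately after reperfusion; body temperature held at 37.0 ± 0.5 °C. mNSS scored 24 h later; n = 15–18, mean ± SEM.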"}, "Rattus norvegicus [18]": {"system": "Rattus norvegicus", "test": "Neuroprotective activity in Sprague-Dawley rat model of middle cerebral artery occlusion-induced ischemia-reperfusion injury assessed as infarction volume at 0.3 mg/kg, iv by TTC staining based assay (reference value: 39%)", "format": "functional", "method_in_brief": "as §1"}},
  "note": "Activity calls are given as the source filed them. The rule behind the calls is not given here.",
  "data": [
    {"smiles": "Cc1cc(C2CCCCC2)n(O)c(=O)c1.NCCO", "note": "[CICLOPIROX OLAMINE]", "values": [
      {"measurement": "IC50", "setting": "SH-SY5Y [1]", "value": "> 100", "unit": "µM"},
      {"measurement": "Activity", "setting": "Rattus norvegicus [2]", "value": 26, "unit": "%"},
      {"measurement": "half-life at 1 µM", "setting": "[3]", "value": 0.886, "unit": "h"},
      {"measurement": "solubility", "setting": "[4]; buffer, 24 h", "value": 6.82, "unit": "mg/mL"},
      {"measurement": "IC50", "setting": "[5]", "value": "> 40", "unit": "µM"},
      {"measurement": "Activity", "setting": "SH-SY5Y [6]", "value": "<=80%"},
      {"measurement": "IC50", "setting": "MRC5", "value": 23.5, "unit": "µM"},
      {"measurement": "Activity", "setting": "Rattus norvegicus [7]", "value": 3, "unit": "mg/kg"}
    ]},
    {"smiles": "Cc1cc([C@@H]2C[C@@H]3CC[C@H]2C3)n(O)c(=O)c1.NCCO", "values": [
      {"measurement": "Activity", "setting": "SH-SY5Y [8]", "value": "Active"},
      {"measurement": "IC50", "setting": "SH-SY5Y [1]", "value": "> 100", "unit": "µM"},
      {"measurement": "Activity", "setting": "Rattus norvegicus [9]", "value": 23, "unit": "%"},
      {"measurement": "half-life at 1 µM", "setting": "[3]", "value": 1.53, "unit": "h"},
      {"measurement": "Activity", "setting": "SH-SY5Y [10]", "value": "Active"},
      {"measurement": "Activity", "setting": "SH-SY5Y [11]", "value": 4.87, "unit": "%"},
      {"measurement": "solubility at 24 h", "setting": "[4]", "value": 10.9, "unit": "mg/mL"},
      {"measurement": "IC50", "setting": "[5]", "value": "> 40", "unit": "µM"},
      {"measurement": "Activity", "setting": "SH-SY5Y [12]", "value": 16, "unit": "%"},
      {"measurement": "Activity", "setting": "SH-SY5Y [6]", "value": "<=80%"},
      {"measurement": "Activity", "setting": "SH-SY5Y [13]", "value": 9.36, "unit": "%"},
      {"measurement": "viability at 4 µM", "setting": "SH-SY5Y [14]", "value": 69.8, "unit": "%"},
      {"measurement": "Activity", "setting": "HT-22", "value": "Active"},
      {"measurement": "IC50", "setting": "MRC5", "value": 23.6, "unit": "µM"},
      {"measurement": "Activity", "setting": "Rattus norvegicus [7]", "value": 0.3, "unit": "mg/kg"},
      {"measurement": "Activity", "setting": "SH-SY5Y [15]", "value": "Active"},
      {"measurement": "Activity", "setting": "SH-SY5Y [16]", "value": "Active"},
      {"measurement": "Activity", "setting": "Rattus norvegicus [17]", "value": "Active"},
      {"measurement": "Activity", "setting": "Rattus norvegicus [18]", "value": 25, "unit": "%"}
    ]}
  ]
}
